Measured values of several laboratories.
pEC50, pIC50: −log10 of the molar value.
Effect on: cell growth or viability

`Cn1nnc2c(C(N)=O)ncn2c1=O` has a pEC50 of < 3.00 (BGC-823).
The GI50 of `COc1ccc(-c2ccc(-c3ccc(C(=N)N)nc3)s2)cc1Cl` is reported as 1760 nM (UACC-62; SRB).
The GI50 of `N[C@@H]1CCCN(c2c(/C=C3\SC(=O)NC3=O)cccc2-c2ccccc2)C1` is reported as 4670 nM (KMS-11; thymidine uptake).
`COc1cc(-c2ccc(-c3ccc(C(=N)N)nc3)s2)cc(OC)c1OC` has a GI50 of 2590 nM (Hs-578T; SRB).
`N[C@@H](CC(=O)N1CCN(C(c2ccc(F)cc2)c2ccc(F)cc2)CC1)C(=O)N1Cc2ccccc2C1` has a pIC50 of 4.50 (HEL; ATP luminescence; 48 h).
The pIC50 of `NCCOc1cc(NC(=O)c2cc(OCc3ccc(F)cc3)cc(C(=O)Nc3cc(OCCN)c4ccccc4n3)n2)nc2ccccc12` is reported as 5.25 (U2OS; ATP luminescence; 72 h).
With `CC(C)C[C@H](NC(=O)[C@H](Cc1ccccc1)NC(=O)c1cnccn1)B(O)O` the pIC50 was 7.96 (U2OS; ATP luminescence).
`COc1ccc(-c2ccc(-c3ccc(C(=N)N)nc3)s2)cc1` has a GI50 of 1820 nM (Hs-578T; SRB).
With `O=C(Nc1cc(OCCN2CCCC2)c2ccccc2n1)c1cc(OCc2ccc(F)cc2)cc(C(=O)Nc2cc(OCCN3CCCC3)c3ccccc3n2)n1` the pIC50 was 5.24 (U2OS; ATP luminescence; 72 h).
The pIC50 of `CC(C)[C@H](N)C(=O)N1CCC[C@H]1B(O)O` is reported as 7.36 (SKM-1; ATP luminescence; 48 h).
The pEC50 of `CCCCCCCCCCCCNC(=S)NCCCC[C@H](NS(C)(=O)=O)C(=O)N[C@H](C)C(=O)N[C@@H](CCCNC(=N)N)C(=O)N1CCOCC1` is reported as 3.90 to 4.05 (HeLa; MTT; 72 h).
The pIC50 of `COc1cc(-c2ncn(/C=C\C(=O)OC(C)C)n2)cc(C(F)(F)F)c1` is reported as 7.10 (SKM-1; 72 h).
